Data taken from ChEMBL document CHEMBL4513216, “Probing the Open Global Health Chemical Diversity Library for Multistage-Active Starting Points for Next-Generation Antimalarials” (ACS Infect Dis, 2020).

assay: Toxicity liver stage against HepG2, at 10uM; assay type: cell-based; set-up: test concentration 10 uM, cell line HepG2-A16-CD81EGFP; conditions: human, HepG2-A16-CD81EGFP cells; read-out: INHIBITION
Summary of the method: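 Uninfected HepG2-A16-CD81EGFP cells, 3 × 10^3 per well, 1536-well, plated on prespotted compound at 10 μM final, parasite-free screening media added to match infected plates; puromycin 10 μM positive, DMSO 0.5% negative; run in parallel with 48 h PbLuc assay at 37 °C, 5% CO2; viability by CellTiter-Glo luminescence, normalized to controls.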

Row | Compound | cytotoxicity at 10 µM [%]
1 | COc1ccccc1N1CCC(CNCc2cccc(C#N)c2)C1 (stereo unspecified) | -5.21
2 | Cc1cc(C(=O)N2CC[C@H](N3CCN(C)CC3)[C@H](CCCO)C2)n(C)n1 | -12.4
3 | O=C(NCc1cc(F)ccc1F)Nc1ccn(CC(F)F)n1 | -3.06
4 | CC(C)(C)c1cnc(CN2CCC[C@H]2CO)o1 | -14.8
5 | Fc1ccc(-c2nc(CNCCn3cccn3)cs2)cc1 | -11.2
6 | C=Cn1cc(CN2CCc3nc(-c4cccnc4)nc(O)c3C2)c(C)n1 | -6.94
7 | COCCN1CCCn2c(nc(CNS(C)(=O)=O)cc2=O)C1 | -110
8 | Cc1n[nH]c(SCC(=O)N[C@@H](C)C(N)=O)n1 | 8.07
9 | N#Cc1ccc(C(=O)N2C[C@H](OCc3cccnc3)[C@H]3COC[C@H]32)cc1 | 5.38
10 | N#Cc1cccc(N2CC3(CCN(C(=O)c4cccnc4)C3)CC2=O)c1 (stereo unspecified) | 0.925
11 | NC1CCC(Nc2nccc(CCC(F)(F)F)n2)CC1 (stereo unspecified) | -15
12 | O=S(=O)(Nc1c(F)cccc1N1CCCC1)c1cncc(F)c1 | 3.22
13 | O=C(Nc1ncnc2c1CCC2)c1cccc(F)c1 | -172
14 | CC(C#N)NS(=O)(=O)c1cccc(C(C)C)c1 (stereo unspecified) | 0.846
15 | CS(=O)(=O)CCCC(=O)Nc1cc(-c2cccc(F)c2F)n[nH]1 | 4.77
16 | Cc1cccc(NC2CCN(C(=O)Nc3ccc(F)c(F)c3)CC2)n1 | 9.59
17 | O=C(NCC(=O)N1CCCCC1)c1sccc1C1CC1 | -136
18 | CC(C)CCN(C)Cn1ncc2cn(-c3ccccc3)nc2c1=O | 6.72
19 | Cc1cc(CNC(=O)NC(C)c2ccncc2)no1 (stereo unspecified) | -13.5
20 | N#Cc1cc(NS(=O)(=O)c2ccc(C(=O)O)cc2F)ccc1F | -10.9
21 | CCc1cc(C(=O)N2CCCC2c2nc(O)cc(CC)n2)on1 (stereo unspecified) | -7
22 | CC[C@@H](CO)Nc1nccc(-c2cnc3sc(C)cn3c2=O)n1 | -14
23 | CC1(C)CNC(=O)c2nc(-c3nnn[nH]3)[nH]c2C1 | -5.69

Row | Compound | cytotoxicity at 10 µM [%]
24 | O=C(c1nnn(-c2ccc(C(F)(F)F)cc2)n1)N1CCC(O)CC1 | -4.52
25 | COCCC(=O)N1CCC(c2cncc(Oc3cccnc3)n2)CC1 | -9.55
26 | CCCn1cc(C(=O)NC(C(=O)O)c2ccccc2C(F)(F)F)c(C)n1 (stereo unspecified) | -50.2
27 | Cc1nc(C)n(CC2CCCCN2CC(=O)Nc2cc(C)on2)n1 (stereo unspecified) | 2.67
28 | O=C(c1ccsc1)N1CC(c2nc(-c3ccc[nH]c3=O)no2)C1 | -7.39
29 | CCn1cc(Cl)c(C(=O)Nc2ccc3c(c2)C(C)(C)C(=O)N3C)n1 | 9.21
30 | CCOCCN(C)C(c1cccnc1)c1ccc(F)cc1F (stereo unspecified) | 5.64
31 | CCCSc1nn(CCCN(C)C)c2nc3sc(C)c(CC)c3c(=O)n12 | -3.63
32 | CC1(C(=O)NCc2cccc(C(F)(F)F)c2)CCOCC1 | 7.63
33 | COC(=O)NCCC(=O)NCC1(c2cccc(Cl)c2)CC1 | -4.31
34 | COc1ncccc1CNC(=O)NCCNC(=O)c1ccco1 | -0.313
35 | Cn1nc(C2CN(C(=O)c3cccnc3)C2)c2nccnc21 | -21.7
36 | Cc1nc(CN(C)C2CCN(CCc3cccs3)C2)no1 (stereo unspecified) | 6.03
37 | Cc1ccc2c(n1)N(CCn1cccn1)CCN(C(=O)NC1CC1)C2 | -4.58
38 | COC(=O)c1ccoc1CN(C)CC(=O)N(C)C | 3.39
39 | CNC(=O)c1cnc(C=Cc2cc(OC)c(O)c(OC)c2)s1 | 1.64
40 | Cc1ccc(-c2nnc(CN3CCCC(Cn4cncn4)C3)o2)cc1 (stereo unspecified) | -9.07
41 | O=C(NCCC1CCCCO1)c1cc(COc2ccccc2F)[nH]n1 (stereo unspecified) | 6.57
42 | NC(=O)C1CCN(C(=O)Cc2cnc(-c3c(Cl)cccc3Cl)s2)CC1 | -2.23
43 | Cc1cc(C)c(CNC(=O)NCC2Cc3ccccc32)c(=O)[nH]1 (stereo unspecified) | -3.78
44 | COc1ccc(-c2nc(C3(NC(=O)OC(C)(C)C)CCC3)no2)cn1 | 12.5
45 | c1csc(CN2CCn3c(Cn4cncn4)cnc3C2)c1 | -71.7
46 | Cc1noc(CNC(=O)N2CCN(c3nc(C)c(C)s3)CC2)n1 | -19.5

Row | Compound | cytotoxicity at 10 µM [%]
47 | N#CCSCCCN1CCCC(C(=O)N2CCCCCC2)C1 (stereo unspecified) | 4.01
48 | Cc1ccc(C(=O)NC2CCOc3ccccc32)cc1S(C)(=O)=O (stereo unspecified) | -3.83
49 | CCCN(CCC)c1ncc(S(=O)(=O)c2ccccc2)c(N)n1 | -2.26
50 | CCCc1cc(N2CCC(NCC3(O)CCN(C)CC3)CC2)nc(C)n1 | -16.1
51 | Cc1nc(C2CCCN2Cc2nc(C3CC3)no2)no1 (stereo unspecified) | -12.7
52 | COCCN(Cc1cccc(O)c1)CC1CC1 | 12.7
53 | N#Cc1ccc(F)c(CNC(=O)NC(CO)Cc2ccccc2)c1 (stereo unspecified) | 1.98
54 | CN1CCC(N(C)C(=O)CCc2ccc(F)c(F)c2)C1=O (stereo unspecified) | -17.7
55 | COc1cccc2sc(OC3CN(C(=O)C4=COCCO4)C3)nc12 | 4.91
56 | Cc1nc(C(C)C)sc1C(C)N(C)C(=O)c1ccc(=O)n(C)n1 (stereo unspecified) | -1.94
57 | CN1C(=O)CCc2cc(NS(=O)(=O)Cc3cccc(F)c3)ccc21 | 3.6
58 | Cc1nc(CN2CCc3nc(NC(C)C)nc(C)c3C2)cs1 | 2.53
59 | CC(C)N1CCCC(CCCc2ccccn2)(C(=O)O)C1 (stereo unspecified) | 2.6
60 | CCOc1ccc(NC(=O)c2cc(C)c(C)o2)cc1CO | 3.78
61 | Cc1noc(C(C)Nc2ccc3oc(C)nc3c2)n1 (stereo unspecified) | 1.81
62 | CN1CCCN(C[C@@H]2CN(C(=O)CCc3cn[nH]c3)C[C@@H]2CO)CC1 | 2.72
63 | O=C(Cc1ccccn1)N1CCn2cc(Cn3cncn3)nc2C1 | -129
64 | CCc1n[nH]c(C(=O)NCCn2ccc(C)n2)c1C | 8.58
65 | Cc1nn(C)c(C)c1-c1cnc(CC2CCNCC2)cn1 | -13.7
66 | COc1ccc(CN2CCCN(C(=O)C(C)n3ccnc3)CC2)cc1 (stereo unspecified) | -14.1
67 | Cn1cncc1-c1nnc([C@H]2CCN(Cc3ncc[nH]3)C2)o1 | 1.62
68 | Cc1cc(C(=O)NCCN2CCCC(C)C2)nn1C (stereo unspecified) | -2.79
69 | O=c1c2cccnc2cnn1CC(O)c1ccc(Br)cc1 (stereo unspecified) | -2.59

Row | Compound | cytotoxicity at 10 µM [%]
70 | CCc1ccc2c(c1)C(CCNC(=O)CSC(F)(F)F)C(=O)N2 (stereo unspecified) | -45.5
71 | Cc1noc(C)c1CN1CCc2ncc(Cn3cccn3)n2CC1 | 2.65
72 | CSCCC(=O)N1CC[C@@H](N2CCN(c3ccccc3F)CC2)[C@H](O)C1 | -91.4
73 | Cc1nc2c(s1)C(N(C)C(=O)NCCCC(C)(C)CO)CCC2 (stereo unspecified) | -3.43
74 | O=C(Cc1ccc2c(c1)OCCO2)N1CCCC(n2cccn2)C1 (stereo unspecified) | 7
75 | CCn1nc(C)c(CCNC(=O)C2CCCN(CC(N)=O)C2)c1C (stereo unspecified) | -11.8
76 | CN(Cc1ccncc1)c1cncc(Br)c1 | 2.71
77 | CC(C)CNC(=O)c1cn(C(C)C)cc2c(=O)[nH]nc1-2 | 0.583
78 | CN1CCOC(CNCc2ccc(OCc3ccccn3)cc2)C1 (stereo unspecified) | -13.4
79 | Cn1cc(CN2CC[C@@H]3O[C@H](C(=O)N4CCOCC4)C[C@@H]32)cn1 | -8.08
80 | Cc1ccc(CNC(c2ccccc2)c2nccn2C)cc1 (stereo unspecified) | -6.3
81 | Cc1ccc(C(C(=O)O)N(C)CCN2CCOCC2)c(F)c1 (stereo unspecified) | 4.28
82 | CN1N=C(c2nc(Cc3cccc(Br)c3)no2)CCC1=O | -6.09
83 | Cn1cc(N2C(=O)C[C@@H]3[C@@H]2CCN3C(=O)c2ccco2)cn1 | -107
84 | CC(C)CN1CCC(NC(=O)c2ccc(F)cc2Cl)CC1 | -17.1
85 | O=C(CC1NC(N2CCc3ccccc32)=NC1=O)Nc1ccccc1 (stereo unspecified) | -1.3
86 | O=C(NCCc1ccc(Cl)cc1)c1coc(CN2CCOCC2)c1 | 0.383
87 | CN(C)C(=O)COC[C@@H]1CC[C@H]2[C@H](CCN2c2ncccn2)O1 | 15.6
88 | CC(C)CN1CCC(N2CCC(C(=O)N(C)C)CC2)CC1 | 16.9
89 | Cc1ccc(S(=O)(=O)Nc2ccc(=O)n(C)c2)cc1 | 1.07
90 | O=C(c1ccccc1)N1CCC[C@]2(C[C@@H](OCc3ccncc3)CO2)C1 | 5.25
91 | Cc1nnc(N2CCC(NS(C)(=O)=O)CC2)c(C#N)c1C | -5.13
92 | CC[C@H](CO)NC(=O)c1coc(COc2ccccc2F)n1 | 5.21

Row | Compound | cytotoxicity at 10 µM [%]
93 | Clc1ccccc1OC1CN(CC2CCOC2)C1 (stereo unspecified) | -0.745
94 | O=C(c1cccnc1O)N1CCOC(c2ccc(Cl)cc2)C1 (stereo unspecified) | 2.6
95 | Cn1cc(CN2CCc3ncn(C)c3C2COCc2ccccc2)cn1 (stereo unspecified) | 9.19
96 | C[C@@H](NC(=O)c1cccs1)c1onc(-c2cccnc2)c1C(=O)O | 6.09
97 | CCN(CC)Cc1nc2c(o1)CN(C(=O)c1ccc3ncccc3c1)C2 | 6.01
98 | CC(=O)N1CCC(N2CCN(Cc3ccc(C)o3)C(CCO)C2)CC1 (stereo unspecified) | -3.57
99 | Cc1nc2c(c(N3CCC(O)(Cn4ccnc4)CC3)n1)CCNCC2 | 1.37
100 | Cc1ccccc1CNc1ccc(S(N)(=O)=O)c(C(F)(F)F)c1 | 22.2
101 | O=C(C1CC1)N1CCCN(c2ncnc3c2CCNCC3)CC1 | 5.52
102 | Cc1ccc(CN2C[C@@H]3COC[C@@H](NS(C)(=O)=O)[C@@H]3C2)o1 | -8.52
103 | Cc1ncc2c(n1)CN(CC(=O)Nc1cc(C)on1)CC2 | -12.4
104 | CN(CCO)Cc1nnc(C2CCN(C(=O)c3cccn3C)CC2)n1C | -0.537
105 | Cc1nnc2n1CCN(C(=O)c1cnc3c(cnn3CC(C)C)c1)C2 | -8.72
106 | CCOC1COC2(CCN(Cc3cccnc3OC)CC2)C1 (stereo unspecified) | -2.47
107 | CCc1ncc2c(n1)CN(CC(=O)Nc1ccncc1)CC2 | 0.0264
108 | N[C@H]1CN(S(=O)(=O)N2CCCCCC2)C[C@@H]1c1ccccc1 | 2.14
109 | c1cnn(CC2CN(Cc3nnc(C4CC4)o3)CCO2)c1 (stereo unspecified) | -5.09
110 | COc1ccc(CN2C[C@@H](F)[C@@H](OCc3nc4ccccc4[nH]3)C2)cn1 | -2.59
111 | NS(=O)(=O)CCN(CCc1cccc(F)c1)C1CCCC1 | -6.08
